In ChEMBL document CHEMBL4342468, “Evolution of a 4-Benzyloxy-benzylamino Chemotype to Provide Efficacious, Potent, and Isoform Selective PPARα Agonists as Leads for Retinal Disorders” (J Med Chem, 2020):
pEC50: −log10 of the molar value.

Assays:
[1] = Toxicity in STZ-induced diabetic retinopathy Brown Norway rat model assessed as liver weight at 25 mg/kg, ip administered daily for 4 weeks starting at 2 weeks post STZ challenge relative to body weight (reference value: 4.36 +/- 0.37%); format: organism-based; settings: in vivo
[2] = target: T1, Peroxisome proliferator-activated receptor alpha (Homo sapiens, UniProt Q07869)
T1 sequence (Q07869 whole entry): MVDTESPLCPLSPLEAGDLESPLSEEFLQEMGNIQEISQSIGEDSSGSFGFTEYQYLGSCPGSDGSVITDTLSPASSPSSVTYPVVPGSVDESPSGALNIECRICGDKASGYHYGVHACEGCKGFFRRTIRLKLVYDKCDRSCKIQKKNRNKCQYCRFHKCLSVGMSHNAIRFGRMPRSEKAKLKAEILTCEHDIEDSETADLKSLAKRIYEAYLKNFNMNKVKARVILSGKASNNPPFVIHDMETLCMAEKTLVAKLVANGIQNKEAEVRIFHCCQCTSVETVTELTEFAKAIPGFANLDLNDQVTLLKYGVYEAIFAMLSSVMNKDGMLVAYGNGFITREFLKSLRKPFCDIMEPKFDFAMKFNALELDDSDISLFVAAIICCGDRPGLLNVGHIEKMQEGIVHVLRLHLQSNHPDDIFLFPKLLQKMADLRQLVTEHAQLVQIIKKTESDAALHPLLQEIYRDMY

hERG (KCNH2) = hERG (KCNH2) (Homo sapiens, UniProt Q12809); assay: Inhibition of human ERG stably expressed in CHOK1 cells assessed as tail current amplitude at 10 uM incubated for 5 mins measured after deploarization to +20 mV for 2s followed by 1s pulse to -40 mV with holding potential of -80 mV by Qpatch clamp assay relative to control; format: cell-based; settings: CHO-K1 cells stably expressing human ERG
Method in brief: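 Whole-cell automated patch clamp at room temperature on CHO-K1 cells stably carrying human hERG cDNA. Holding potential -80 mV; tail current evoked by 2 s step to +20 mV then 1 s to -40 mV.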

[3] = target: T2, Peroxisome proliferator-activated receptor gamma (Homo sapiens, UniProt P37231); assay: Agonist activity at human PPARgamma expressed in nonhuman mammalian cells assessed as increase in receptor transcriptional activity incubated for 22 to 24 hrs by luciferase reporter gene assay; format: cell-based
T2 sequence (P37231 whole entry): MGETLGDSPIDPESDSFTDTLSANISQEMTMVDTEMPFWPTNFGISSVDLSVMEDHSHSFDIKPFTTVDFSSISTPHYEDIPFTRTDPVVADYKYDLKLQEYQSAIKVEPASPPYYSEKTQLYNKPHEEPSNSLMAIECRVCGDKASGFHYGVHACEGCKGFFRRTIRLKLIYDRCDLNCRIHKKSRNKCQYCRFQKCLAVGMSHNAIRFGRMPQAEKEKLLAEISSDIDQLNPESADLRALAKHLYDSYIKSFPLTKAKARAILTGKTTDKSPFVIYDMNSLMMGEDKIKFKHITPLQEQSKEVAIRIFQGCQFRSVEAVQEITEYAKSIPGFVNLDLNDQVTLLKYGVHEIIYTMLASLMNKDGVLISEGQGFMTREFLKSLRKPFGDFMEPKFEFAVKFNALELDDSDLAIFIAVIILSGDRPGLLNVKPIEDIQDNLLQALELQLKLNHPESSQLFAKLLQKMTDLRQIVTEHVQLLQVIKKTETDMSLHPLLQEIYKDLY
Method in brief: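 Reporter cells (nonhuman mammalian, engineered PPAR receptor with luciferase linked to response promoter) pre-incubated 4–6 h at 37 °C, 5% CO2 in medium with 10% charcoal-stripped FBS. Medium replaced with compound-containing screening medium, 22–24 h at 37 °C, then luciferase detection reagent, luminescence read. Multi-point dose-response for EC50; mean ± SEM of at least two separate experiments in triplicate.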

[4] = target: T3, Peroxisome proliferator-activated receptor delta (Homo sapiens, UniProt Q03181); assay: Agonist activity at human PPARdelta expressed in nonhuman mammalian cells assessed as increase in receptor transcriptional activity incubated for 22 to 24 hrs by luciferase reporter gene assay; format: cell-based
T3 sequence (Q03181 whole entry): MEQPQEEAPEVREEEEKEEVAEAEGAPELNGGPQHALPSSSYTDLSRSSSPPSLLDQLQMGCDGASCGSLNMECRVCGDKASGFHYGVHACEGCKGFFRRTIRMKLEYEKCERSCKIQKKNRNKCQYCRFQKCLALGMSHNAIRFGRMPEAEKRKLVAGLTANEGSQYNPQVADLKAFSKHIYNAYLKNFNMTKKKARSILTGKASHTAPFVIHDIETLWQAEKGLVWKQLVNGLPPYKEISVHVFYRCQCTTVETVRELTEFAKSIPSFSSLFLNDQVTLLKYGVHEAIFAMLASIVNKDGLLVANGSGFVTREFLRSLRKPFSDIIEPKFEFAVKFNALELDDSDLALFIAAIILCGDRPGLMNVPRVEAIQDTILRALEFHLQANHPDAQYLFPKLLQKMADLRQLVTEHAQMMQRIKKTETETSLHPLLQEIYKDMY

661W = assay: Cytotoxicity against mouse 661W cells assessed as cell death at 200 uM incubated for overnight by colorimetric enzyme coupled LDH assay; format: cell-based
Rattus norvegicus = assay: Protection against STZ-induced diabetic retinopathy Brown Norway rat model assessed as reduction in vascular leakage by measuring retinal vascular permeability at 25 mg/kg, ip administered daily for 4 weeks starting at 2 weeks post STZ challenge measured per mg of total retinal protein by Evan blue dye based assay (reference value: 0.090 +/- 0.015 microg); format: functional
Method in brief: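 Male Brown Norway rats aged 8 weeks (legend: 7–8 weeks) made diabetic with STZ 55 mg/kg i.p.; blood glucose >350 mg/dl at day 3. Starting 2 weeks after STZ, daily i.p. compound or same-volume vehicle for 4 weeks. Under ketamine/xylazine, Evans blue 30 mg/ml at 1 µl/g given i.v. via femoral vein and circulated 2 h. Perfusion with 1% paraformaldehyde in citrate buffer, pH 4.2, at 37°C. Retina extracted in formamide 18 h at 70°C, ultracentrifuged, A620 read. Dye amount from a standard curve, normalized to total protein. Groups compared by Student's t-test, mean ± SD.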

[5] = target: T1, Peroxisome proliferator-activated receptor alpha; assay: Binding affinity to PPARalpha in human MIO-M1 cells assessed as increase in thermal stability preincubated for 3 hrs followed by exposure to 45.5 degree C for 10 mins by CETSA; format: cell-based
Method in brief: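 Human retinal Müller glial MIO-M1 cells grown in DMEM with 10% FBS. They were then heated at Tagg(75) for 10 min. Lysis used cold PBS with 0.1% Triton X-100 and protease inhibitors, and unstable protein was removed by centrifugation. Soluble PPARα was quantified by anti-PPARα immunoblot, normalized to loading control, and EC50 fitted. Single experiment, duplicate.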

[6] = Toxicity in STZ-induced diabetic retinopathy Brown Norway rat model at 25 mg/kg, ip administered for 1 month starting at 2 weeks post STZ challenge; format: organism-based; settings: in vivo, 336 h
[7] = target: T4, Peroxisome proliferator-activated receptor alpha (Homo sapiens) (UniProt Q07869); assay: Binding affinity to His tagged PPARalpha LBD (unknown origin) expressed in Escherichia coli Rosetta (DE3) assessed as change in entropy at 25 degree C by isothermal titration calorimetry
T4 sequence (whole entry): T1 sequence (Q07869 whole entry)

[8] = Half life in human pooled liver microsomes preincubated for 5 mins prior to addition of NADPH-regenerating system and measured up to 60 mins by HPLC-MS/MS analysis; format: ADME, Microsome; settings: 1 h
[9] = Half life in Sprague Dawley rat pooled liver microsomes preincubated for 5 mins prior to addition of NADPH-regenerating system and measured up to 60 mins by HPLC-MS/MS analysis; format: ADME, Microsome; settings: 1 h
[10] = target: Voltage-gated inwardly rectifying potassium channel KCNH2 (Homo sapiens, UniProt Q12809); assay: Inhibition of human ERG stably expressed in CHOK1 cells assessed as tail current amplitude at 0.1 to 10 uM incubated for 5 mins measured after deploarization to +20 mV for 2s followed by 1s pulse to -40 mV with holding potential of -80 mV by Qpatch clamp assay; format: cell-based
Method in brief: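 Whole-cell automated patch clamp at room temperature. CHO-K1 cells were detached with trypsin and held in serum-free medium. Intracellular solution was KCl/EGTA/MgATP/HEPES at pH 7.2; extracellular solution was NaCl/KCl/CaCl2/glucose/HEPES at pH 7.4, applied first for 5 min. Compound given at 0.1, 1 and 10 μM in rising order, 5 min each, on the same cell. Percent inhibition taken from tail current before and after compound. E-4031 reference. Run in duplicate.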

[11] = Stability in human pooled liver microsomes preincubated for 5 mins prior to addition of NADPH-regenerating system and measured up to 60 mins by HPLC-MS/MS analysis; format: ADME, Microsome; settings: 1 h
Method in brief: (§1)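 Compound pre-incubated 5 min at 37 °C with pooled liver microsomes in phosphate buffer, pH 7.4. NADPH-generating system then added; samples taken at 0, 15, 30, 45 and 60 min and quenched in acetonitrile/methanol. […] References: propranolol, imipramine, verapamil, terfenadine. Run in duplicate.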

[12] = Stability in Sprague Dawley rat pooled liver microsomes preincubated for 5 mins prior to addition of NADPH-regenerating system and measured up to 60 mins by HPLC-MS/MS analysis; format: ADME, Microsome; settings: 1 h; method in brief: as §1

Sequence of hERG (KCNH2) (Q12809 whole entry): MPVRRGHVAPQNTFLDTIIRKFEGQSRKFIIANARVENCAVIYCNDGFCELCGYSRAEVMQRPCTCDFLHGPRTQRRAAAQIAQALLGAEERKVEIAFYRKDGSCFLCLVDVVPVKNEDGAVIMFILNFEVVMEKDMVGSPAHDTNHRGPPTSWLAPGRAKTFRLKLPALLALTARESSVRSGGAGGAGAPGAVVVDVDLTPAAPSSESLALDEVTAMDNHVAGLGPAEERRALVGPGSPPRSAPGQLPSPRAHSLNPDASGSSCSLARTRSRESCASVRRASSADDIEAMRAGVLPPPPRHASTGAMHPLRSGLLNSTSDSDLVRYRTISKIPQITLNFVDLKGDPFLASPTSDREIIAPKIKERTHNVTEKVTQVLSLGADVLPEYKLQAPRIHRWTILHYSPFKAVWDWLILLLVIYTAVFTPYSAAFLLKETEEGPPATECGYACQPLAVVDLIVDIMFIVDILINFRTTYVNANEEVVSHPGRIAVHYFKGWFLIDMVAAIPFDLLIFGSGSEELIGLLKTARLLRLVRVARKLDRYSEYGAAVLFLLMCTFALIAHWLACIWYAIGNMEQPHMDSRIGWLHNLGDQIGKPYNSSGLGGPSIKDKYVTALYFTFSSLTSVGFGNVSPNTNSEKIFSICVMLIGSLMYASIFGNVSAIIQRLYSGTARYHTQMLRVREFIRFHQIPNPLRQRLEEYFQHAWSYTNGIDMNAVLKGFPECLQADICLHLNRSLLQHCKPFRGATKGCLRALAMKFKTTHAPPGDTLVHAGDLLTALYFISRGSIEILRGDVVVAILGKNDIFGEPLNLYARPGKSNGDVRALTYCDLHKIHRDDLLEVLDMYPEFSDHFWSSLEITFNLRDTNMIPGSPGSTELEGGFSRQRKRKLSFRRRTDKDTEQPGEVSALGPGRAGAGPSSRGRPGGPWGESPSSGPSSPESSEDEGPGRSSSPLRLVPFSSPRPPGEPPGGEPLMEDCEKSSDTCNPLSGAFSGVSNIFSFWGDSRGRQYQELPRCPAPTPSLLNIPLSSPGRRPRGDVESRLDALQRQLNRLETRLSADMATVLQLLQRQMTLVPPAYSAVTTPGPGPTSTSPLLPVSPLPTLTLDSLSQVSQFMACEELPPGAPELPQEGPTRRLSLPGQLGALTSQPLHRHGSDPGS
Sequence of Voltage-gated inwardly rectifying potassium channel KCNH2 (Q12809 whole entry): as above

| SMILES | Activity [1] [%] | pEC50 [2] | inhibition at 5 min, 10 µM (hERG (KCNH2)) [%] | pEC50 [3] | pEC50 [4] | Activity (661W) | Activity (Rattus norvegicus) [µg] | pEC50 [5] | Activity [6] | -TdeltaS [7] [kcal/mol] | t1/2 [8] [h] | t1/2 [9] [h] | inhibition (INH) [10] | Stability [11] | Stability [12] |
| --- | --- | --- | --- | --- | --- | --- | --- | --- | --- | --- | --- | --- | --- | --- | --- |
| COc1ccc(COc2ccc(CNc3cccc(C(=O)O)c3)cc2)cc1 | 4.68 | 5.35 | 10 | < 4.00 | < 4.00 | Non-Toxic | 0.062 | 6.52 | Non-Toxic | 5.71 | > 1 | > 1 | Not Active | – | – |
| Cc1cc(CNc2cccc(C(=O)O)c2)ccc1OCc1ccc(F)cc1 | – | 7.43 | 10 | – | – | – | – | 7.03 | – | -1.65 | – | – | – | Stable | Stable |
